# ChEMBL document CHEMBL4610084, “Antibacterial and ATP Synthesis Modulating Compounds from Salvia tingitana” (2020)
# Experiments:
# Format in all cases: functional
# [1] = tested on: Enterococcus casseliflavus; experiment: Antibacterial activity against Vancomycin resistant Enterococcus casseliflavus MB159 after 24 hrs by microdilution assay; conditions: MB159, 24 h
# How it was run: (§1)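 Broth microdilution MIC, run as in an earlier cited report. Strains are clinical isolates identified by standard methods and MALDI-TOF; E. faecalis MB19 and MB51 are Ligurian seawater isolates. Highest concentration tested was 128 μg/mL. MICs are given in μg/mL and μM, with oxacillin and vancomycin as reference antibiotics.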
# Enterococcus faecium [2] = experiment: Antibacterial activity against Enterococcus faecium MB3 after 24 hrs by microdilution assay; conditions: MB3, 24 h
# How it was run: (§2)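 Broth microdilution MIC against clinical or seawater-isolated strains (identified by standard procedures and MALDI-TOF), with compound solutions and testing as in earlier work. MIC reported in μg/mL and μM.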
# [3] = tested on: Staphylococcus saprophyticus; experiment: Antibacterial activity against Staphylococcus saprophyticus MB41 after 24 hrs by microdilution assay; conditions: MB41, 24 h; how it was run: as §2
# [4] = tested on: Staphylococcus lugdunensis; experiment: Antibacterial activity against Staphylococcus lugdunensis MB96 after 24 hrs by microdilution assay; conditions: MB96, 24 h; how it was run: as §2
# Staphylococcus hominis = experiment: Antibacterial activity against Methicillin-resistant Staphylococcus hominis MB124 after 24 hrs by microdilution assay; conditions: MB124, 24 h; how it was run: as §1
# Staphylococcus capitis = experiment: Antibacterial activity against Methicillin-resistant Staphylococcus capitis MB71 after 24 hrs by microdilution assay; conditions: MB71, 24 h; how it was run: as §1
# Enterococcus faecalis [5] = experiment: Antibacterial activity against Vancomycin resistant Enterococcus faecalis MB1 after 24 hrs by microdilution assay; conditions: MB1, 24 h; how it was run: as §1
# [6] = tested on: Staphylococcus epidermidis; experiment: Antibacterial activity against Methicillin-resistant Staphylococcus epidermidis MB165 after 24 hrs by microdilution assay; conditions: MB165, 24 h; how it was run: as §1
# Enterococcus gallinarum = experiment: Antibacterial activity against Vancomycin resistant Enterococcus gallinarum MB111 after 24 hrs by microdilution assay; conditions: MB111, 24 h; how it was run: as §1
# [7] = tested on: Staphylococcus haemolyticus; experiment: Antibacterial activity against Methicillin-resistant Staphylococcus haemolyticus MB115 after 24 hrs by microdilution assay; conditions: MB115, 24 h; how it was run: as §1
# [8] = tested on: Staphylococcus epidermidis; experiment: Antibacterial activity against Methicillin-resistant Staphylococcus epidermidis MB169 after 24 hrs by microdilution assay; conditions: MB169, 24 h; how it was run: as §1
# Enterococcus faecium [9] = experiment: Antibacterial activity against Enterococcus faecium MB152 after 24 hrs by microdilution assay; conditions: MB152, 24 h; how it was run: as §2
# Staphylococcus warneri = experiment: Antibacterial activity against Methicillin-resistant Staphylococcus warneri MB74 after 24 hrs by microdilution assay; conditions: MB74, 24 h; how it was run: as §1
# Enterococcus avium = experiment: Antibacterial activity against Enterococcus avium MB119 after 24 hrs by microdilution assay; conditions: MB119, 24 h; how it was run: as §2
# Staphylococcus simulans = experiment: Antibacterial activity against Staphylococcus simulans MB94 after 24 hrs by microdilution assay; conditions: MB94, 24 h; how it was run: as §2
# Enterococcus faecalis [10] = experiment: Antibacterial activity against Vancomycin resistant Enterococcus faecalis MB19 after 24 hrs by microdilution assay; conditions: MB19, 24 h; how it was run: as §1
# Enterococcus durans = experiment: Antibacterial activity against Enterococcus durans MB113 after 24 hrs by microdilution assay; conditions: MB113, 24 h; how it was run: as §2
# Staphylococcus aureus [11] = experiment: Antibacterial activity against Methicillin-resistant Staphylococcus aureus MB188 after 24 hrs by microdilution assay; conditions: MB188, 24 h; how it was run: as §1
# Enterococcus faecalis [12] = experiment: Antibacterial activity against Enterococcus faecalis MB76 after 24 hrs by microdilution assay; conditions: MB76, 24 h; how it was run: as §1
# Staphylococcus aureus [13] = experiment: Antibacterial activity against Methicillin-resistant Staphylococcus aureus MB18 after 24 hrs by microdilution assay; conditions: MB18, 24 h; how it was run: as §1
# Enterococcus faecium [14] = experiment: Antibacterial activity against Enterococcus faecium MB2 after 24 hrs by microdilution assay; conditions: MB2, 24 h; how it was run: as §2
# Enterococcus faecalis [15] = experiment: Antibacterial activity against Vancomycin resistant Enterococcus faecalis MB51 after 24 hrs by microdilution assay; conditions: MB51, 24 h; how it was run: as §1
smiles,measurement,setting,value
COC1O[C@H]2C[C@@](C)(O)[C@H](CC/C(C)=C/CC3OC(=O)C=C3C)[C@@]3(C)CCC[C@]1(C)[C@H]23 (stereo partly specified),MIC,[1],148 µM
same,MIC,Enterococcus faecium [2],296 µM
same,MIC,[3],296 µM
same,MIC,[4],296 µM
same,MIC,Staphylococcus hominis,148 µM
same,MIC,Staphylococcus capitis,74.1 µM
same,MIC,Enterococcus faecalis [5],296 µM
same,MIC,[6],148 µM
same,MIC,Enterococcus gallinarum,296 µM
same,MIC,[7],296 µM
same,MIC,[8],148 µM
same,MIC,Enterococcus faecium [9],148 µM
same,MIC,Staphylococcus warneri,148 µM
same,MIC,Enterococcus avium,296 µM
same,MIC,Staphylococcus simulans,296 µM
same,MIC,Enterococcus faecalis [10],148 µM
same,MIC,Enterococcus durans,296 µM
same,MIC,Staphylococcus aureus [11],296 µM
same,MIC,Enterococcus faecalis [12],296 µM
same,MIC,Staphylococcus aureus [13],296 µM
same,MIC,Enterococcus faecium [14],296 µM
same,MIC,Enterococcus faecalis [15],296 µM
COC(=O)[C@]1(C)CCC[C@@]2(C)[C@H]1[C@@H](O)C[C@@](C)(O)[C@@H]2CC/C(C)=C/[C@H](O)[C@H]1OC(=O)C=C1C,MIC,[1],276 µM
same,MIC,Enterococcus faecium [2],276 µM
same,MIC,[3],> 128 mg/L
same,MIC,[4],> 128 mg/L
same,MIC,Staphylococcus hominis,138 µM
same,MIC,Staphylococcus capitis,276 µM
same,MIC,Enterococcus faecalis [5],138 µM
same,MIC,[6],276 µM
same,MIC,Enterococcus gallinarum,276 µM
same,MIC,[7],276 µM
same,MIC,[8],> 128 mg/L
same,MIC,Enterococcus faecium [9],138 µM
same,MIC,Staphylococcus warneri,138 µM
same,MIC,Enterococcus avium,138 µM
same,MIC,Staphylococcus simulans,> 128 mg/L
same,MIC,Enterococcus faecalis [10],276 µM
same,MIC,Enterococcus durans,138 µM
same,MIC,Staphylococcus aureus [11],> 128 mg/L
same,MIC,Enterococcus faecalis [12],276 µM
same,MIC,Staphylococcus aureus [13],276 µM
same,MIC,Enterococcus faecium [14],276 µM
same,MIC,Enterococcus faecalis [15],138 µM
CC1=CC(=O)O[C@@H]1C/C=C(\C)CC[C@@H]1[C@@]2(C)CCC[C@@]3(C)C(O)O[C@@H](C[C@@]1(C)O)[C@H]23 (stereo partly specified),MIC,[1],> 128 mg/L
same,MIC,Enterococcus faecium [2],> 128 mg/L
same,MIC,[3],> 128 mg/L
same,MIC,[4],> 128 mg/L
same,MIC,Staphylococcus hominis,> 128 mg/L
same,MIC,Staphylococcus capitis,> 128 mg/L
same,MIC,Enterococcus faecalis [5],> 128 mg/L
same,MIC,[6],> 128 mg/L
same,MIC,Enterococcus gallinarum,> 128 mg/L
same,MIC,[7],> 128 mg/L
same,MIC,[8],> 128 mg/L
same,MIC,Enterococcus faecium [9],> 128 mg/L
same,MIC,Staphylococcus warneri,> 128 mg/L
same,MIC,Enterococcus avium,> 128 mg/L
same,MIC,Staphylococcus simulans,> 128 mg/L
same,MIC,Enterococcus faecalis [10],> 128 mg/L
same,MIC,Enterococcus durans,> 128 mg/L
same,MIC,Staphylococcus aureus [11],> 128 mg/L
same,MIC,Enterococcus faecalis [12],> 128 mg/L
same,MIC,Staphylococcus aureus [13],> 128 mg/L
same,MIC,Enterococcus faecium [14],> 128 mg/L
same,MIC,Enterococcus faecalis [15],> 128 mg/L
COc1ccc(-c2cc(=O)c3c(OC)c(OC)c(OC)cc3o2)cc1OC [SINENSETIN],MIC,[1],172 µM
same,MIC,Enterococcus faecium [2],344 µM
same,MIC,[3],> 128 mg/L
same,MIC,[4],> 128 mg/L
same,MIC,Staphylococcus hominis,344 µM
same,MIC,Staphylococcus capitis,344 µM
same,MIC,Enterococcus faecalis [5],86 µM
same,MIC,[6],> 128 mg/L
same,MIC,Enterococcus gallinarum,172 µM
same,MIC,[7],> 128 mg/L
same,MIC,[8],344 µM
same,MIC,Enterococcus faecium [9],172 µM
same,MIC,Staphylococcus warneri,344 µM
same,MIC,Enterococcus avium,344 µM
same,MIC,Staphylococcus simulans,> 128 mg/L
same,MIC,Enterococcus faecalis [10],344 µM
same,MIC,Enterococcus durans,344 µM
same,MIC,Staphylococcus aureus [11],344 µM
same,MIC,Enterococcus faecalis [12],344 µM
same,MIC,Staphylococcus aureus [13],> 128 mg/L
same,MIC,Enterococcus faecium [14],344 µM
same,MIC,Enterococcus faecalis [15],172 µM
CC1(C)CCC[C@]2(C)[C@@H](CC[C@](C)(O)[C@H]3CO3)[C@](C)(O)CC[C@@H]12,MIC,[1],198 µM
same,MIC,Enterococcus faecium [2],99 µM
same,MIC,[3],395 µM
same,MIC,[4],198 µM
same,MIC,Staphylococcus hominis,395 µM
same,MIC,Staphylococcus capitis,395 µM
same,MIC,Enterococcus faecalis [5],99 µM
same,MIC,[6],395 µM
same,MIC,Enterococcus gallinarum,99 µM
same,MIC,[7],395 µM
same,MIC,[8],395 µM
same,MIC,Enterococcus faecium [9],198 µM
same,MIC,Staphylococcus warneri,198 µM
same,MIC,Enterococcus avium,99 µM
same,MIC,Staphylococcus simulans,395 µM
same,MIC,Enterococcus faecalis [10],198 µM
same,MIC,Enterococcus durans,198 µM
same,MIC,Staphylococcus aureus [11],395 µM
same,MIC,Enterococcus faecalis [12],198 µM
same,MIC,Staphylococcus aureus [13],395 µM
same,MIC,Enterococcus faecium [14],198 µM
same,MIC,Enterococcus faecalis [15],99 µM
COC1O[C@H]2C[C@@](C)(O)[C@H](CC/C(C)=C/[C@H](O)[C@H]3OC(=O)C=C3C)[C@@]3(C)CCC[C@]1(C)[C@H]23 (stereo partly specified),MIC,[1],286 µM
same,MIC,Enterococcus faecium [2],143 µM
same,MIC,[3],286 µM
same,MIC,[4],> 128 mg/L
same,MIC,Staphylococcus hominis,286 µM
same,MIC,Staphylococcus capitis,286 µM
same,MIC,Enterococcus faecalis [5],143 µM
same,MIC,[6],> 128 mg/L
same,MIC,Enterococcus gallinarum,143 µM
same,MIC,[7],> 128 mg/L
same,MIC,[8],286 µM
same,MIC,Enterococcus faecium [9],286 µM
same,MIC,Staphylococcus warneri,> 128 mg/L
same,MIC,Enterococcus avium,143 µM
same,MIC,Staphylococcus simulans,> 128 mg/L
same,MIC,Enterococcus faecalis [10],286 µM
same,MIC,Enterococcus durans,> 128 mg/L
same,MIC,Staphylococcus aureus [11],> 128 mg/L
same,MIC,Enterococcus faecalis [12],143 µM
same,MIC,Staphylococcus aureus [13],286 µM
same,MIC,Enterococcus faecium [14],286 µM
same,MIC,Enterococcus faecalis [15],143 µM
CC1=CC(=O)O[C@@H]1C/C=C(\C)CC[C@@H]1[C@@]2(C)CCC[C@@](C)(CO)[C@@H]2[C@@H](O)C[C@@]1(C)O,MIC,[1],> 128 mg/L
same,MIC,Enterococcus faecium [2],> 128 mg/L
same,MIC,[3],> 128 mg/L
same,MIC,[4],> 128 mg/L
same,MIC,Staphylococcus hominis,> 128 mg/L
same,MIC,Staphylococcus capitis,> 128 mg/L
same,MIC,Enterococcus faecalis [5],> 128 mg/L
same,MIC,[6],> 128 mg/L
same,MIC,Enterococcus gallinarum,> 128 mg/L
same,MIC,[7],> 128 mg/L
same,MIC,[8],> 128 mg/L
same,MIC,Enterococcus faecium [9],> 128 mg/L
same,MIC,Staphylococcus warneri,> 128 mg/L
same,MIC,Enterococcus avium,> 128 mg/L
same,MIC,Staphylococcus simulans,> 128 mg/L
same,MIC,Enterococcus faecalis [10],> 128 mg/L
same,MIC,Enterococcus durans,> 128 mg/L
same,MIC,Staphylococcus aureus [11],> 128 mg/L
same,MIC,Enterococcus faecalis [12],> 128 mg/L
same,MIC,Staphylococcus aureus [13],> 128 mg/L
same,MIC,Enterococcus faecium [14],> 128 mg/L
same,MIC,Enterococcus faecalis [15],> 128 mg/L
CN[C@H](CC(C)C)C(=O)N[C@H]1C(=O)N[C@@H](CC(N)=O)C(=O)N[C@H]2C(=O)N[C@H]3C(=O)N[C@H](C(=O)N[C@H](C(=O)O)c4cc(O)cc(O)c4-c4cc3ccc4O)[C@H](O)c3ccc(c(Cl)c3)Oc3cc2cc(c3O[C@@H]2O[C@H](CO)[C@@H](O)[C@H](O)[C@H]2O[C@H]2C[C@](C)(N)[C@H](O)[C@H](C)O2)Oc2ccc(cc2Cl)[C@H]1O [VANCOMYCIN],MIC,[1],2.76 µM
same,MIC,Enterococcus faecium [2],88.3 µM
same,MIC,Enterococcus faecalis [5],22.1 µM
same,MIC,Enterococcus gallinarum,11 µM
same,MIC,Enterococcus faecium [9],177 µM
same,MIC,Enterococcus avium,0.69 µM
same,MIC,Enterococcus faecalis [10],22.1 µM
same,MIC,Enterococcus durans,0.69 µM
same,MIC,Enterococcus faecalis [12],88.3 µM
same,MIC,Enterococcus faecium [14],1.38 µM
same,MIC,Enterococcus faecalis [15],44.2 µM
Cc1onc(-c2ccccc2)c1C(=O)N[C@@H]1C(=O)N2[C@@H]1SC(C)(C)[C@@H]2C(=O)O [OXACILLIN],MIC,[3],2.49 µM
same,MIC,[4],1.25 µM
same,MIC,Staphylococcus hominis,39.9 µM
same,MIC,Staphylococcus capitis,638 µM
same,MIC,[6],638 µM
same,MIC,[7],39.9 µM
same,MIC,[8],638 µM
same,MIC,Staphylococcus warneri,319 µM
same,MIC,Staphylococcus simulans,0.62 µM
same,MIC,Staphylococcus aureus [11],1280 µM
same,MIC,Staphylococcus aureus [13],638 µM
